For orientation: Ki means a dissociation constant, usually derived from enzyme kinetics or from competition with a known ligand.

The values below come from ChEMBL document CHEMBL1122056, “Synthesis and biochemical properties of chemically stable product analogues of the reaction catalyzed by S-adenosyl-L-methionine decarboxylase” (J Med Chem, 1982).

For assay [1], the target named is T1, S-adenosylmethionine decarboxylase proenzyme (Rattus norvegicus) (UniProt P17708).
T1 sequence (whole entry): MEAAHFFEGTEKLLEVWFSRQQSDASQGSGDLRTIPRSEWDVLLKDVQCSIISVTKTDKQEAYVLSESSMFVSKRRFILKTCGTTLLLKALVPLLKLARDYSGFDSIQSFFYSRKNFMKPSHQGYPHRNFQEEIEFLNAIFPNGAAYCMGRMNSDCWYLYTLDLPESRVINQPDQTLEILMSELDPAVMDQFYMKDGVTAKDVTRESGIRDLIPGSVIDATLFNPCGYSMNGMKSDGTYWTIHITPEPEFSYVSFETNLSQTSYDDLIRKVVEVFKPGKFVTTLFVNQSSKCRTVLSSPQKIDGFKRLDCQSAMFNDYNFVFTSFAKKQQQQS
Kind of assay: Time required for the half inactivation of S-Adenosyl-L-methionine decarboxylase was determined with 0.2 mM of Compound along with 1 mM NaBH3CN. Put shortly: (§1)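 The partly purified rat liver enzyme, from MGBG-treated rats, was incubated at 37 °C in 30 mM sodium phosphate pH 7.1 with 5 mM dithiothreitol and the stated additions. Aliquots were taken at intervals and assayed for remaining activity with S-adenosyl-L-[carboxy-14C]methionine. The half-inactivation time was obtained by a least-squares fit of the data points.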

Assay [2] has as its target T1, S-adenosylmethionine decarboxylase proenzyme (Rattus norvegicus). Kind of assay: Time required for the half inactivation of S-Adenosyl-L-methionine decarboxylase was determined with 0.2 mM of compound. Put shortly: as §1
Assay [3] addresses T2, S-adenosylmethionine decarboxylase proenzyme (Rattus norvegicus, UniProt P17708).
T2 sequence (P17708 whole entry): T1 sequence (whole entry)
Kind of assay: In vitro inhibitory activity against S-adenosyl-L-methionine decarboxylase using liver from rat in presence of 1 mM putrescine. In a few lines: (§2)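 Enzyme source: liver of rats injected with MGBG·2HCl (80 mg/kg) 22 h before sacrifice. The extract was taken through a 10500g centrifugation and an (NH4)2SO4 precipitation. Decarboxylation of S-adenosyl-L-[carboxy-14C]methionine was measured as 14CO2 release, with or without 1 mM putrescine. Competitive inhibition was judged from Lineweaver-Burk plots, and Ki was read from Dixon plots.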

For assay [4], the target named is T1, S-adenosylmethionine decarboxylase proenzyme (Rattus norvegicus). In words: Time required for the half inactivation of S-Adenosyl-L-methionine decarboxylase was determined with 0.2 mM of compound along with 1 mM NaBH3CN. Put shortly: as §1
In assay [5] the target is T2, S-adenosylmethionine decarboxylase proenzyme. Kind of assay: In vitro inhibitory activity against S-adenosyl-L-methionine decarboxylase using liver from rat in absence of putrescine. In a few lines:
as §2

Assay [6] addresses T1, S-adenosylmethionine decarboxylase proenzyme (Rattus norvegicus). Kind of assay: Time required for the half inactivation of S-adenosyl-L-methionine decarboxylase with 0.5 mM of compound along with 0.05 mM of [5-(6-Amino-purin-9-yl)-3,4-dihydroxy-tetrahydro-furan-2-ylmethyl]-dimethyl-sulfonium; iodide. In a few lines:
as §1

For assay [7] the target is unchanged. In words: Time required for the half inactivation of S-adenosyl-L-methionine decarboxylase with 1 mM of compound along with 0.05 mM of [5-(6-Amino-purin-9-yl)-3,4-dihydroxy-tetrahydro-furan-2-ylmethyl]-dimethyl-sulfonium; iodide. The settings on record: in the assay text read “0.2 mM of compound” for “1 mM of compound”. In a few lines: as §1
For assay [8] the target is unchanged. Kind of assay: Time required for the half inactivation of S-adenosyl-L-methionine decarboxylase was determined with 0.5 mM of compound.

For `NCCCNC[C@H]1OC(n2cnc3c(N)ncnc32)[C@H](O)[C@@H]1O` (some centres undefined), the Inactivation time in assay [1] was determined as 25 min; in assay [2], 250 min. Further, the Ki in assay [3] was 50 µM.

Consider `C[S+](CC[C@H](N)C(=O)[O-])C[C@H]1O[C@@H](n2cnc3c(N)ncnc32)[C@H](O)[C@@H]1O` (some centres undefined) [ADEMETIONINE], for which the Inactivation time in assay [2] was determined as 100 min; in assay [4], 25 min. In addition, the results for the Ki in assay [5] and in assay [3] were 300 µM and 60 µM, respectively.

As to `NC[C@H]1O[C@@H](n2cnc3c(N)ncnc32)[C@H](O)[C@@H]1O`, the inhibitory constant (Ki) in assay [5] came to 1700 µM; in assay [3], 200 µM.

For `CNCCCNC[C@H]1OC(n2cnc3c(N)ncnc32)[C@H](O)[C@@H]1O` (some centres undefined), the inhibition constant (Ki) in assay [3] is 600 µM.

Take `N=C(N)NC[C@H]1OC(n2cnc3c(N)ncnc32)[C@H](O)[C@@H]1O` (some centres undefined): the Ki in assay [5] was determined as 1000 µM; in assay [3] it was 80 µM.

Turning to `C[S+](CCCN)C[C@H]1OC(n2cnc3c(N)ncnc32)[C@H](O)[C@@H]1O` (some centres undefined), the Inactivation time in assay [2] worked out at 100 min; in assay [4], 10 min. Also, the Ki in assay [5] amounted to 40 µM; in assay [3], 3 µM.

For the compound `NCCNC[C@H]1OC(n2cnc3c(N)ncnc32)[C@H](O)[C@@H]1O` (some centres undefined), the Ki in assay [5] came out at 540 µM; in assay [3] it was 70 µM.

As for `C[S+](C)C[C@H]1O[C@@H](n2cnc3c(N)ncnc32)[C@H](O)[C@@H]1O`, the values for the Ki in assay [5] and in assay [3] were 20 µM and 2 µM, respectively.

As for `CN(CCCN)C[C@H]1OC(n2cnc3c(N)ncnc32)[C@H](O)[C@@H]1O` (some centres undefined), the Inactivation time amounted to 93 min in assay [2]; 12 min in assay [4]; 98 min in assay [6]; 50 min in assay [7]; 41 min in assay [8]. In addition, the figures for the inhibitory constant (Ki) in assay [5] and in assay [3] were 380 µM and 60 µM, respectively.

Regarding `CN(CCC#N)C[C@H]1OC(n2cnc3c(N)ncnc32)[C@H](O)[C@@H]1O` (some centres undefined), the inhibition constant (Ki) in assay [5] came to 2800 µM; in assay [3] it was 300 µM.
